Series [1] can be described thus: melting temperature; fluorescence melt of hairpins on a sequencing array, two-state fit, raised by 9.35 °C to match UV melts. The note with it: sodium 0.088 M. Put shortly:
(§1)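 Two-state fits, bootstrapped, provided melting temperature and folding enthalpy from Cy3 fluorescence normalised to pre-quench Cy3 and to control constructs. Library hairpins with annealed Cy3 and quencher oligos were imaged on a sequenced MiSeq flow cell in 50 mM Na-HEPES pH 8.0, 25 mM NaCl, at 2.5 °C intervals up to 60 °C. Four replicates were combined with inverse-variance weighting. A 9.35 °C upward shift was applied to fitted temperatures to match UV melts.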

The nature of series [2]: folding enthalpy; higher = less favourable; fluorescence melt of hairpins on a sequencing array, two-state fit. The note with it: sodium 0.088 M. The procedure, abridged:
as §1

On to GCGGTGCGAAAGCGCAGC ((.(.((....)).).)), for which, in series [1], the Tm came to 64.1 °C. In addition, the folding enthalpy in series [2] was -23.4 kcal/mol.
For GCGGTGGGAAACTGCCGC ((((..(....)..)))) the same measures were 56.6 °C and -41.6 kcal/mol.
GCGGTGTCCGC ((((...)))): the Tm in series [1] was 58.2 °C. In series [2], the folding enthalpy was -23 kcal/mol.
GCGGTTACCGC ((((...)))): in series [1], the Tm is 59.2 °C. For the same sequence, in series [2], the folding enthalpy was -28.8 kcal/mol.
On to GCGGTTATCCGC ((((....)))), for which the Tm in series [1] turned out to be 59 °C. Also, in series [2], the folding enthalpy was -30 kcal/mol.
As for GCGGTTCGAAAGAAACGC (((.(((....))).))), the Tm in series [1] is 69.1 °C. The folding enthalpy in series [2] is -33.7 kcal/mol.
On to GCGGTTCGAAAGAACGC (((.(((....)))))), for which, in series [1], the Tm stood at 61.2 °C. Also, in series [2], the folding enthalpy was -26.8 kcal/mol.
On the same counts, the results for GCGGTTGACCGC ((((....)))) are 63.9 °C and -24.7 kcal/mol.
On the same counts, the results for GCGGTTGCCGC ((((...)))) are 56.6 °C and -21.2 kcal/mol.
In the case of GCGTAAAAACGC ((((....)))), the Tm in series [1] amounted to 46.4 °C. The folding enthalpy in series [2] is -19.9 kcal/mol.
On the same counts, the results for GCGTAACGAAAGTTTCGC (((.(((....))).))) are 57 °C and -41.3 kcal/mol.
In the case of GCGTAAGGAAACTTACAC (.(((((....))))).), the Tm in series [1] worked out at 33.4 °C. The folding enthalpy in series [2] is -18.4 kcal/mol.
For GCGTAAGGAAACTTACGC (((((((....))))))) the same measures were 63.4 °C and -44.5 kcal/mol.
With GCGTAAGGACGC ((((....)))), in series [1], the Tm worked out at 49.3 °C. Further, the folding enthalpy in series [2] was -19.7 kcal/mol.
On the same counts, the results for GCGTAAGTACGC ((((....)))) are 52.9 °C and -23.9 kcal/mol.
As to GCGTACATACGC ((((....)))), in series [1], the Tm came out at 52.1 °C. Further, in series [2], the folding enthalpy was -24 kcal/mol.
On the same counts, the results for GCGTACCAACGC ((((....)))) are 53.6 °C and -21 kcal/mol.
For GCGTACGACGC ((((...)))) the same measures were 53.3 °C and -23.8 kcal/mol.
With GCGTACTAACGC ((((....)))), in series [1], the Tm was determined as 53 °C. Further, in series [2], the folding enthalpy is -27.2 kcal/mol.
Consider GCGTAGAACGC ((((...)))), for which the Tm in series [1] turned out to be 54.6 °C. For the same sequence, the folding enthalpy in series [2] was -23.7 kcal/mol.
With GCGTAGACGAAAGTCCGC (((..(((....)))))), the Tm in series [1] came to 53.7 °C. In series [2], the folding enthalpy is -34.9 kcal/mol.
For GCGTAGCACGC ((((...)))) the same measures were 68.2 °C and -11 kcal/mol.
Consider GCGTAGCGAAAGCAAAGC ((.(.((....)).).)), for which, in series [1], the Tm came out at 54.5 °C. The folding enthalpy in series [2] was -14.2 kcal/mol.
GCGTAGCGAAAGCAACGC ((((.((....)).)))): the Tm in series [1] stood at 66.7 °C. Also, in series [2], the folding enthalpy is -21.1 kcal/mol.
For the sequence GCGTAGCGAAAGCAATGC ((.(.((....)).).)), in series [1], the Tm is 35.8 °C. Besides, the folding enthalpy in series [2] is -7.98 kcal/mol.
Take GCGTAGCGAAAGCCAAGC ((.(.((....)).).)): the Tm in series [1] stood at 39.9 °C. Also, in series [2], the folding enthalpy is -8.12 kcal/mol.
As for GCGTAGCGAAAGCCAGGC ((.(.((....)).).)), the Tm in series [1] amounted to 31.1 °C. Further, the folding enthalpy in series [2] is -5.07 kcal/mol.
For GCGTAGCGAAAGCCATGC ((.(.((....)).).)), in series [1], the Tm is 35.6 °C. In series [2], the folding enthalpy is -7.22 kcal/mol.
As for GCGTAGCGAAAGCCCCGC (((..((....))..))), the Tm in series [1] was 35.9 °C. Also, the folding enthalpy in series [2] is -6.69 kcal/mol.
Turning to GCGTAGCGAAAGCCTCGC (((..((....))..))), in series [1], the Tm came out at 44.1 °C. In series [2], the folding enthalpy is -10.8 kcal/mol.
GCGTAGCGAAAGCGATGC ((.(.((....)).).)): in series [1], the Tm was 51.6 °C. Also, the folding enthalpy in series [2] is -13.9 kcal/mol.
For GCGTAGCGAAAGCGCCGC (((..((....))..))), the Tm in series [1] worked out at 59.7 °C. Further, in series [2], the folding enthalpy is -15.9 kcal/mol.
As for GCGTAGCGAAAGCTAAGC ((.((((....)))).)), the Tm in series [1] came out at 58.5 °C. Further, the folding enthalpy in series [2] is -16.1 kcal/mol.
On to GCGTAGGGAAACCTATGC ((.((((....)))).)), for which, in series [1], the Tm came to 50.3 °C. Further, in series [2], the folding enthalpy was -34.1 kcal/mol.
On to GCGTAGGGAAACCTGCGC (((.(((....))).))), for which, in series [1], the Tm turned out to be 58.9 °C. Also, the folding enthalpy in series [2] was -37.7 kcal/mol.
For GCGTATCGAAAGATCGC (((.(((....)))))), in series [1], the Tm turned out to be 55.6 °C. The folding enthalpy in series [2] is -34.2 kcal/mol.
For GCGTATGCGAAAGCACGC (((..(((....)))))) the same measures were 53.1 °C and -20.9 kcal/mol.
For the sequence GCGTATGGAAACATGCGC (((.(((....))).))), the Tm in series [1] amounted to 57 °C. In series [2], the folding enthalpy was -38.2 kcal/mol.
On the same counts, the results for GCGTATGGACGC ((((....)))) are 51.4 °C and -21 kcal/mol.

The values are drawn from the array DNA melting data of Ke et al. (doi:10.1101/2024.01.08.574731).
